Test results from ChEMBL document CHEMBL4257504, “Tricyclic xanthine derivatives containing a basic substituent: adenosine receptor affinity and drug-related properties” (Medchemcomm, 2018).
In brackets after ≈: the same amount, converted by molar mass.

What was measured:
[1] = target: T1, Adenosine receptor A3 (Homo sapiens) (UniProt P0DMS8); experiment: Displacement of [3H]PSB-11 from human adenosine A3 receptor expressed in CHO cell membranes at 1 uM relative to control
T1 sequence (whole entry): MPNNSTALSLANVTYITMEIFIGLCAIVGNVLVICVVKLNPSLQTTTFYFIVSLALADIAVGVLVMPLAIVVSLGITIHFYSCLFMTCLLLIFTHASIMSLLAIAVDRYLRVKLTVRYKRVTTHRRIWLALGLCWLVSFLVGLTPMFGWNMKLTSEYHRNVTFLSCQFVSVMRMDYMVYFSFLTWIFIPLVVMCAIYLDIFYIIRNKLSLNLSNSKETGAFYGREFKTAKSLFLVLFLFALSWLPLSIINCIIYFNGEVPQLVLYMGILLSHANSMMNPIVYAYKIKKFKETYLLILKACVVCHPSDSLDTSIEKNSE

[2] = target: T2, Adenosine receptor A2b (Homo sapiens) (UniProt P29275); experiment: Displacement of [3H]PSB-603 from human adenosine A2B receptor expressed in CHO cell membranes at 1 uM relative to control
T2 sequence (whole entry): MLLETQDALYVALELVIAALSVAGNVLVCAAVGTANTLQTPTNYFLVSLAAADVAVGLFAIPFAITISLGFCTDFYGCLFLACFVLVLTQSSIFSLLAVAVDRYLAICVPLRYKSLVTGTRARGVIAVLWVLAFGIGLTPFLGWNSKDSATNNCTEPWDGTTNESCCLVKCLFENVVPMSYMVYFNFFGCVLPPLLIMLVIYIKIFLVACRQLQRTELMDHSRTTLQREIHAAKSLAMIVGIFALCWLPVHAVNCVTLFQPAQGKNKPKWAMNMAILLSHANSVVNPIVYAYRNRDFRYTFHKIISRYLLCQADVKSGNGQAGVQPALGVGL

Adenosine receptor A1 = target: T3, Adenosine receptor A1 (Rattus norvegicus, UniProt P25099); experiment: Displacement of [3H]CCPA from adenosine A1 receptor in rat brain cortical membranes; format: cell membranes
T3 sequence (P25099 whole entry): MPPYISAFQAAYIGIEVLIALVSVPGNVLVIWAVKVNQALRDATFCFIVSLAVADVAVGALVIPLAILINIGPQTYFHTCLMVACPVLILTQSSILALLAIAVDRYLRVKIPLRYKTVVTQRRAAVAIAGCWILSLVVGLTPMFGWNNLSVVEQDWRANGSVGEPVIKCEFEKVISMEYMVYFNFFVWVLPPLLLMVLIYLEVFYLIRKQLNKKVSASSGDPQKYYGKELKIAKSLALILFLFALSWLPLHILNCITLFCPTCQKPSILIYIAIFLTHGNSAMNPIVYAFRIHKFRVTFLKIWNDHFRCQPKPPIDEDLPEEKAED
Summary of the method: (§1)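 Membrane radioligand binding: A1 in rat brain cortical membranes and A2A in rat brain striatal membranes, with human A1 and A2A in recombinant CHO cell membranes. Radioligands are [3H]CCPA for A1 and [3H]MSX-2 for A2A. Full concentration-inhibition curves use six to ten concentrations spanning three orders of magnitude, with at least three independent experiments.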

[3] = target: T4, Adenosine receptor A1 (Rattus norvegicus) (UniProt P25099); experiment: Displacement of [3H]CCPA from adenosine A1 receptor in rat brain cortical membranes at 1 uM relative to control; format: cell membranes
T4 sequence (whole entry): T3 sequence (P25099 whole entry)

Adenosine receptor A3 = target: T5, Adenosine receptor A3 (Homo sapiens, UniProt P0DMS8); experiment: Displacement of [3H]PSB-11 from human adenosine A3 receptor expressed in CHO cell membranes
T5 sequence (P0DMS8 whole entry): T1 sequence (whole entry)
Summary of the method: (§2)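 Membranes from CHO cells recombinantly expressing human A2B or A3 receptor. Radioligands are [3H]PSB-603 for A2B and [3H]PSB-11 for A3. Competition curves use six to ten test-compound concentrations spanning three orders of magnitude, with at least three independent experiments.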

Adenosine receptor A2a = Adenosine receptor A2a (Rattus norvegicus, UniProt P30543); experiment: Displacement of [3H]MSX-2 from adenosine A2A receptor in rat brain striatal membranes; format: cell membranes, Striatum, Membrane; summary of the method: as §1
Adenosine receptor A2b [4] = target: T6, Adenosine receptor A2b (Homo sapiens, UniProt P29275); experiment: […] from human adenosine A2B receptor expressed in CHO cell membranes; details: in the assay text read “[3H]PSB-603” for “[3H]PSB-602”; summary of the method: as §2
T6 sequence (P29275 whole entry): T2 sequence (whole entry)

[5] = (§3) Drug level in rat liver microsomes treated with 2-(4-(2-(1,3-Dibutyl-2,4-dioxo-1,2,3,4,7,8-hexahydropyrimido[2,1-f]purin-9(6H)-yl)ethyl)phenoxy)-N-(3-(diethylamino)propyl)-acetamide at 50 uM preincubated for 5 mins followed by addition of NADPH regenerating system and measured after 120 mins by UPLC/MS analysis; format: ADME, microsome; details: 2 h
Summary of the method: (§4)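 Incubations use pooled human (adult male and female) or rat liver microsomes at 1 mg/ml in 0.1 M Tris-HCl pH 7.4 with compound at 50 μM. After 5 min preincubation at 37 °C, an NADPH regenerating system is added to start the reaction. Cold methanol stops it at 120 min; samples are centrifuged and the supernatant analysed by UPLC/MS.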

[6] = as §3, with “in human” for “in rat”; format: ADME, microsome; details: 2 h; summary of the method: as §4
[7] = Solubility of compound in water after over night incubation by UV spectroscopic method; format: physicochemical
Summary of the method: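 Compound (10 mg, basic form) is suspended in 2 mL water, boiled 5 min, left overnight at 20 °C and filtered. The filtrate is diluted 10–80-fold in MeOH and read by UV in 90% MeOH/H2O. Concentration comes from seven-point standard curves (10^-3 to 10^-1 mg/mL) by linear regression, multiplied by the dilution factor.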

Adenosine receptor A2b [8] = target: T6, Adenosine receptor A2b; experiment: Displacement of [3H]PSB-603 from human adenosine A2B receptor expressed in CHO cell membranes

Sequence of Adenosine receptor A2a (P30543 whole entry): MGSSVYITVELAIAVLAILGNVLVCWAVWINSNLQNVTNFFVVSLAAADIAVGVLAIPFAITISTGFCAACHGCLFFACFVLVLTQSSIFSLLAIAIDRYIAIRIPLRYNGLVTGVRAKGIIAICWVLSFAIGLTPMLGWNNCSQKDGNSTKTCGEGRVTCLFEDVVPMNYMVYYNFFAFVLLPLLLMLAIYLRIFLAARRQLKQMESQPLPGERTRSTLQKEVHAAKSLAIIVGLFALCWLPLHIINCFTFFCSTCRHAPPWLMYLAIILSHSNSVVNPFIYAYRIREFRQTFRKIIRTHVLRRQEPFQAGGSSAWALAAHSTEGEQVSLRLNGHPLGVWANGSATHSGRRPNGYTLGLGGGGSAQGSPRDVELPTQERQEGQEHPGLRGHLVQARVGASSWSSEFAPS

Structure (SMILES)	inhibition [1]	inhibition [2]	Ki (Adenosine receptor A1)	inhibition [3]	Ki (Adenosine receptor A3)	Ki (Adenosine receptor A2a)	Ki (Adenosine receptor A2b [4])	Drug metabolism [5]	Drug metabolism [6]	solubility [7]	Ki (Adenosine receptor A2b [8])
CCCCn1c(=O)n(CCC(C)O)c(=O)c2c1nc1n2CCCN1CCc1ccc(OCC(=O)NCCCN(CC)CC)cc1 (centres undefined)								Metabolite_Detected	Metabolite_Detected		
CCCCn1c(=O)c2c(nc3n2CCCN3CCc2ccc(OCC(=O)NCc3cccc(Cl)c3)cc2)n(CCCC)c1=O	42%	18%	684 nM		> 1000 nM	6520 nM	> 1000 nM				
CCCn1c(=O)c2c(nc3n2CCCN3CCc2ccc(OCC(=O)NCCN(CC)CC)cc2)n(CCC)c1=O			120 nM		508 nM	271 nM	179 nM			1080 µM (≈ 615 µg/mL)	
CCCCn1c(=O)[nH]c2nc3n(c2c1=O)CCCN3CCc1ccc(OCC(=O)NCCCN(CC)CC)cc1								Metabolite_Detected			
CCCCn1c(=O)c2c(nc3n2CCCN3CCc2ccc(OCC(=O)NCCc3ccc(S(N)(=O)=O)cc3)cc2)n(CCCC)c1=O	23%	31%	> 10000 nM	27%	> 1000 nM	2270 nM	> 1000 nM				
CCCn1c(=O)c2c(nc3n2CCCN3CCc2ccc(OCC(=O)NCc3cccc(Cl)c3)cc2)n(CCC)c1=O		22%	1370 nM		572 nM	807 nM	> 1000 nM				

Now from value to compound:

inhibition [1]	inhibition [2]	Ki (Adenosine receptor A1)	inhibition [3]	Ki (Adenosine receptor A3)	Ki (Adenosine receptor A2a)	Ki (Adenosine receptor A2b [4])	Drug metabolism [5]	Drug metabolism [6]	solubility [7]	Ki (Adenosine receptor A2b [8])	Structure (SMILES)
41%	31%	> 10000 nM	37%	> 1000 nM	1360 nM	> 1000 nM					CCCn1c(=O)c2c(nc3n2CCCN3CCc2ccc(OCC(=O)NCc3ccc(F)cc3)cc2)n(CCC)c1=O
36%		136 nM		> 1000 nM	303 nM				823 µM (≈ 479 µg/mL)	340 nM	CCCn1c(=O)c2c(nc3n2CCCN3CCc2ccc(OCC(=O)NCCCN(CC)CC)cc2)n(CCC)c1=O
34%	22%	> 10000 nM	26%	> 1000 nM	3230 nM	> 1000 nM					CCCn1c(=O)c2c(nc3n2CCCN3CCc2ccc(OCC(=O)NCc3ccccc3)cc2)n(CCC)c1=O
28%	30%	10000 nM	45%	> 1000 nM	1870 nM	> 1000 nM					CCCn1c(=O)c2c(nc3n2CCCN3CCc2ccc(OCC(=O)NCCc3ccc(S(N)(=O)=O)cc3)cc2)n(CCC)c1=O
33%		146 nM		> 1000 nM	320 nM	452 nM					CCCn1c(=O)c2c(nc3n2CCCN3CCc2ccc(OCC(=O)NCCCN3CCCC3)cc2)n(CCC)c1=O
31%	39%	563 nM		> 1000 nM	1360 nM	> 1000 nM					CCCn1c(=O)c2c(nc3n2CCCN3CCc2ccc(OCC(=O)NCCc3ccccn3)cc2)n(CCC)c1=O
23%	31%	593 nM		> 1000 nM	7310 nM	> 1000 nM					CCCCn1c(=O)c2c(nc3n2CCCN3CCc2ccc(OCC(=O)NCc3ccc(Cl)cc3)cc2)n(CCCC)c1=O
		194 nM		868 nM	569 nM	275 nM					CCCCn1c(=O)c2c(nc3n2CCCN3CCc2ccc(OCC(=O)NCCCn3ccnc3)cc2)n(CCCC)c1=O
